≈ marks a conversion by molar mass, not a printed value.
Tests used:
Format in all cases: functional
Aeromonas [1] = assay: In Vitro Anti Bacterial Activity (MIC90) against 90% of tested clinical Isolates of Aeromonas species(21)
Method in brief: (§1)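 Over 500 clinical isolates tested in total; the line gives the isolate count. MIC90 for aerobes by dilution in Mueller Hinton 2 medium, inoculum 10⁴ cells/mL, incubated 24 h at 37 °C.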

[2] = tested on: Acinetobacter calcoaceticus subsp. anitratus; assay: In Vitro Anti Bacterial Activity (MIC90) against 90% of tested clinical Isolates of Acinetobacter anitratus(20); method in brief: as §1
Moraxella catarrhalis [3] = assay: In Vitro Anti Bacterial Activity (MIC90) against 90% of tested clinical Isolates of Branhamella catarrhalis(27)
Bacteroides fragilis [4] = assay: In Vitro Anti Bacterial Activity (MIC90) against 90% of tested clinical Isolates of Bacteroides fragilis(15)
Method in brief: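 Anaerobic clinical isolates. MIC90 by dilution in Wilkins-Chalgren agar, inoculum 10⁵ cells/mL, incubated 24–48 h at 37 °C.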

Clostridium perfringens [5] = assay: In Vitro Anti Bacterial Activity (MIC90) against 90% of tested clinical Isolates of Clostridium perfringens(27)
Method in brief: (§2)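 MIC90 over clinical isolates of this anaerobic species, taken from the MIC distribution. Anaerobes were tested on Wilkins-Chalgren agar with an inoculum of 10⁵ cells/mL and incubated 24–48 h at 37 °C.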

Citrobacter freundii = assay: In Vitro Anti Bacterial Activity (MIC90) against 90% of tested clinical Isolates of Citrobacter freundii(20); method in brief: as §1
Enterococcus faecalis [6] = assay: In Vitro Anti Bacterial Activity (MIC90) against 90% of tested clinical Isolates of Enterococcus faecalis(47); method in brief: as §1
Enterococcus faecium [7] = assay: In Vitro Anti Bacterial Activity (MIC90) against 90% of tested clinical Isolates of Enterococcus faecium(47); method in brief: as §1
Enterococcus faecalis [8] = assay: In Vitro antibacterial activity against (Ef) Enterococcus faecalis ATCC 29212
Method in brief: (§3)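 Panel of standard ATCC strains plus modified strains: methicillin-resistant, hyperpermeable, β-lactamase-producing (TEM1, TEM2, SHV) and β-lactamase-lacking. MIC determined in Mueller Hinton 2 medium, inoculum 10⁴ cells/mL, incubated 24 h at 37 °C.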

Escherichia coli [9] = assay: In Vitro Anti Bacterial Activity (MIC90) against 90% of tested clinical Isolates of Escherichia coli; method in brief: as §1
Klebsiella aerogenes = assay: In Vitro Anti Bacterial Activity (MIC90) against 90% of tested clinical Isolates of Enterobacter aerogenes(19); method in brief: as §1
Escherichia coli [10] = assay: In Vitro antibacterial activity against (Ec L) Escherichia coli […] strain; method in brief: as §3
Escherichia coli [11] = assay: In Vitro antibacterial activity against (Ec SHV) Escherichia coli […] strain; method in brief: as §3
Escherichia coli [12] = assay: In Vitro antibacterial activity against (Ec TEM1) Escherichia coli […] strain; method in brief: as §3
Escherichia coli [13] = assay: In Vitro antibacterial activity against (Ec TEM2) Escherichia coli […] strain; method in brief: as §3
Escherichia coli [14] = assay: In Vitro antibacterial activity against (Ec) Escherichia coli ATCC 25922; method in brief: as §3
Haemophilus influenzae [15] = assay: In Vitro Anti Bacterial Activity (MIC90) against 90% of tested clinical Isolates of Haemophilus Influenzae(21)
Method in brief: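 Clinical isolates. MIC90 in Haemophilus Test Medium Base plus Haemophilus Test Medium Supplement, inoculum 10⁴ cells/mL, incubated 24–48 h at 37 °C.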

Klebsiella pneumoniae = assay: In Vitro Anti Bacterial Activity (MIC90) against 90% of tested clinical Isolates of Klebsiella pneumoniae(20); method in brief: as §1
Pseudomonas aeruginosa [16] = assay: In Vitro antibacterial activity against (Pa G242) hyperpermeable Pseudomonas aeruginosa strain; method in brief: as §3
Pseudomonas aeruginosa [17] = assay: In Vitro antibacterial activity against (Pa) Pseudomonas aeruginosa ATCC 27853; method in brief: as §3
Pseudomonas aeruginosa [18] = assay: In Vitro antibacterial activity against (Pa) hyperpermeable Pseudomonas aeruginosa […] strain; method in brief: as §3
Pseudomonas aeruginosa [19] = assay: In Vitro Anti Bacterial Activity (MIC90) against 90% of tested clinical Isolates of Pseudomonas aeruginosa(11); method in brief: as §1
[20] = tested on: Staphylococcus epidermidis; assay: In Vitro Anti Bacterial Activity (MIC90) against 90% of tested clinical Isolates of Staphylococcus epidermidis (13); method in brief: as §1
Streptococcus agalactiae [21] = assay: In Vitro Anti Bacterial Activity (MIC90) against 90% of tested clinical Isolates of Streptococcus agalactiaeB(21)
Staphylococcus aureus [22] = assay: In Vitro Anti Bacterial Activity (MIC90) against 90% of tested clinical Isolates of Staphylococcus aureus MS (6); method in brief: as §1
Staphylococcus aureus [23] = assay: In Vitro Anti Bacterial Activity (MIC90) against 90% of tested clinical Isolates of Staphylococcus aureus MV (20)
Staphylococcus aureus [24] = assay: In vitro antibacterial activity against Sa MR(I) heterogeneous methicillin resistant Staphylococcus aureus
Method in brief: (§4)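 MIC was determined in Mueller Hinton 2 medium with an inoculum of 10⁴ cells/mL and incubation for 24 h at 37 °C. Strains: Sa(I) is S. aureus ATCC 29213; Sa MR(I) is a heterogeneous methicillin-resistant S. aureus; Sa MR(II) is a homogeneous methicillin-resistant S. aureus.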

Staphylococcus aureus [25] = assay: In vitro antibacterial activity against Sa MR(II) homogeneous methicillin resistant Staphylococcus aureus; method in brief: as §4
Staphylococcus aureus [26] = assay: In vitro antibacterial activity against Sa(I) Staphylococcus aureus ATCC 29213; method in brief: as §4
Staphylococcus aureus [27] = assay: In vitro antibacterial activity against Sa(II) Staphylococcus aureus ATCC 25923; method in brief: as §3
Streptococcus pyogenes [28] = assay: In Vitro Anti Bacterial Activity (MIC90) against 90% of tested clinical Isolates of Streptococcus pyogenes(31)
Streptococcus pneumoniae = assay: In Vitro Anti Bacterial Activity (MIC90) against 90% of tested clinical Isolates of Streptococcus pneumoniae (23)
Yersinia sp. = assay: In Vitro Anti Bacterial Activity (MIC90) against 90% of tested clinical Isolates of Yersinia species(20); conditions: Yersinia sp. (in: enterobacteria)
[29] = tested on: Stenotrophomonas maltophilia; assay: In Vitro Anti Bacterial Activity (MIC90) against 90% of tested clinical Isolates of Xanthomonas maltophilia(9); method in brief: as §1
Escherichia coli [30] = assay: In Vitro antibacterial activity against (Ec DC2) hyperpermeable Escherichia coli strain; method in brief: as §3
Listeria monocytogenes [31] = assay: In Vitro Anti Bacterial Activity (MIC 90) against 90% of tested clinical Isolates of Listeria monocytogenes (20); method in brief: as §1
Aeromonas [32] = assay: In vitro 90% of tested clinical Isolates of Aeromonas species(21); method in brief: as §1
Moraxella catarrhalis [33] = assay: In vitro Anti Bacterial Activity (MIC90) against 90% of tested clinical Isolates of Branhamella catarrhalis(27)
Bacteroides fragilis [34] = assay: In vitro Anti Bacterial Activity (MIC90) against 90% of tested clinical Isolates of Bacteroides fragilis(15)
Method in brief: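 MIC90 over clinical anaerobe isolates; MICs in Wilkins-Chalgren agar, inoculum 10⁵ cells/mL, 24–48 h at 37 °C.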

Clostridium perfringens [35] = assay: In vitro Anti Bacterial Activity (MIC90) against 90% of tested clinical Isolates of Clostridium perfringens(27); method in brief: as §2
Enterococcus faecalis [36] = assay: In vitro Anti Bacterial Activity (MIC90) against 90% of tested clinical Isolates of Enterococcus faecalis(47)
Method in brief: (§5)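 Aerobic clinical isolates; MICs in Mueller Hinton 2 medium, inoculum 10⁴ cells/mL, incubated 24 h at 37 °C; MIC90 taken across isolates of each species.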

Enterococcus faecium [37] = assay: In vitro Anti Bacterial Activity (MIC90) against 90% of tested clinical Isolates of Enterococcus faecium(47); method in brief: as §5
Haemophilus influenzae [38] = assay: In vitro Anti Bacterial Activity (MIC90) against 90% of tested clinical Isolates of Haemophilus Influenzae(21)
Method in brief: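 MIC90 over clinical isolates; MICs in Haemophilus Test Medium Base with Haemophilus Test Medium Supplement, inoculum 10⁴ cells/mL, 24–48 h at 37 °C.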

Listeria monocytogenes [39] = assay: In vitro Anti Bacterial Activity (MIC90) against 90% of tested clinical Isolates of Listeria monocytogenes (20)
Streptococcus agalactiae [40] = assay: In vitro Anti Bacterial Activity (MIC90) against 90% of tested clinical Isolates of Streptococcus agalactiaeB(21)
Staphylococcus aureus [41] = assay: In vitro Anti Bacterial Activity (MIC90) against 90% of tested clinical Isolates of Staphylococcus aureus MS (6); method in brief: as §5
Staphylococcus aureus [42] = assay: In vitro Anti Bacterial Activity (MIC90) against 90% of tested clinical Isolates of Staphylococcus aureus MV (20)
[43] = tested on: Staphylococcus epidermidis; assay: In vitro Anti Bacterial Activity (MIC90) against 90% of tested clinical Isolates of S. epidermidis(13); method in brief: as §5
Streptococcus pyogenes [44] = assay: In vitro Anti Bacterial Activity (MIC90) against 90% of tested clinical Isolates of Streptococcus pyogenes(31)

C[C@@H](O)[C@H]1C(=O)N2C(C(=O)O)=C(CN(C)[C@@H](C)C(N)=O)S[C@H]12
MIC90 (Aeromonas [1]): 2 µg/mL (≈ 6.07 µM) | MIC90 [2]: 32 µg/mL (≈ 97.2 µM) | MIC90 (Moraxella catarrhalis [3]): 0.5 µg/mL (≈ 1.52 µM) | MIC90 (Bacteroides fragilis [4]): 8 µg/mL (≈ 24.3 µM) | MIC90 (Clostridium perfringens [5]): 0.5 µg/mL (≈ 1.52 µM) | MIC90 (Citrobacter freundii): 1 µg/mL (≈ 3.04 µM) | MIC90 (Enterococcus faecalis [6]): 8 µg/mL (≈ 24.3 µM) | MIC90 (Enterococcus faecium [7]): > 64 µg/mL | MIC (Enterococcus faecalis [8]): 4 µg/mL (≈ 12.1 µM) | MIC90 (Escherichia coli [9]): 0.25 µg/mL (≈ 0.759 µM) | MIC90 (Klebsiella aerogenes): 32 µg/mL (≈ 97.2 µM) | MIC (Escherichia coli [10]): 0.25 µg/mL (≈ 0.759 µM) | MIC (Escherichia coli [11]): 0.5 µg/mL (≈ 1.52 µM) | MIC (Escherichia coli [12]): 0.25 µg/mL (≈ 0.759 µM) | MIC (Escherichia coli [13]): 1 µg/mL (≈ 3.04 µM) | MIC (Escherichia coli [14]): 0.25 µg/mL (≈ 0.759 µM) | MIC90 (Haemophilus influenzae [15]): 4 µg/mL (≈ 12.1 µM) | MIC90 (Klebsiella pneumoniae): 1 µg/mL (≈ 3.04 µM) | MIC (Pseudomonas aeruginosa [16]): 0.25 µg/mL (≈ 0.759 µM) | MIC (Pseudomonas aeruginosa [17]): > 64 µg/mL | MIC (Pseudomonas aeruginosa [18]): 1 µg/mL (≈ 3.04 µM) | MIC90 (Pseudomonas aeruginosa [19]): > 64 µg/mL | MIC90 [20]: 0.25 µg/mL (≈ 0.759 µM) | MIC90 (Streptococcus agalactiae [21]): 0.06 µg/mL (≈ 0.182 µM) | MIC90 (Staphylococcus aureus [22]): 0.12 µg/mL (≈ 0.364 µM) | MIC90 (Staphylococcus aureus [23]): 8 µg/mL (≈ 24.3 µM) | MIC (Staphylococcus aureus [24]): 0.12 µg/mL (≈ 0.364 µM) | MIC (Staphylococcus aureus [25]): 2 µg/mL (≈ 6.07 µM) | MIC (Staphylococcus aureus [26]): 0.015 µg/mL (≈ 0.0455 µM) | MIC (Staphylococcus aureus [27]): 0.06 µg/mL (≈ 0.182 µM) | MIC90 (Streptococcus pyogenes [28]): 0.06 µg/mL (≈ 0.182 µM) | MIC90 (Streptococcus pneumoniae): 0.06 µg/mL (≈ 0.182 µM) | MIC90 (Yersinia sp.): 0.5 µg/mL (≈ 1.52 µM) | MIC90 [29]: > 64 µg/mL | MIC (Escherichia coli [30]): 1 µg/mL (≈ 3.04 µM) | MIC90 (Listeria monocytogenes [31]): 0.5 µg/mL (≈ 1.52 µM)

CC1(C)S[C@@H]2[C@H](NC(=O)[C@H](N)c3ccc(O)cc3)C(=O)N2[C@H]1C(=O)O [AMOXICILLIN]
MIC90 (Aeromonas [32]): > 32 µg/mL | MIC90 (Moraxella catarrhalis [33]): 2 µg/mL (≈ 5.47 µM) | MIC90 (Bacteroides fragilis [34]): 32 µg/mL (≈ 87.6 µM) | MIC90 (Clostridium perfringens [35]): 0.06 µg/mL (≈ 0.164 µM) | MIC90 (Enterococcus faecalis [36]): 0.5 µg/mL (≈ 1.37 µM) | MIC90 (Enterococcus faecium [37]): 32 µg/mL (≈ 87.6 µM) | MIC90 (Haemophilus influenzae [38]): 1 µg/mL (≈ 2.74 µM) | MIC90 (Klebsiella pneumoniae): > 64 µg/mL | MIC90 (Listeria monocytogenes [39]): 0.5 µg/mL (≈ 1.37 µM) | MIC90 (Streptococcus agalactiae [40]): 0.06 µg/mL (≈ 0.164 µM) | MIC90 (Staphylococcus aureus [41]): 1 µg/mL (≈ 2.74 µM) | MIC90 (Staphylococcus aureus [42]): 32 µg/mL (≈ 87.6 µM) | MIC90 [43]: 4 µg/mL (≈ 10.9 µM) | MIC90 (Streptococcus pyogenes [44]): 0.015 µg/mL (≈ 0.041 µM) | MIC90 (Streptococcus pneumoniae): 0.015 µg/mL (≈ 0.041 µM) | MIC90 (Yersinia sp.): > 64 µg/mL

— ChEMBL document CHEMBL1128718, “2-Substituted penems with amino acid-related side chains: synthesis and antibacterial activity of a new series of beta-lactam antibiotics” (1995)
